Data from ChEMBL document CHEMBL3784960, “New 4-Functionalized Glutamate Analogues Are Selective Agonists at Metabotropic Glutamate Receptor Subtype 2 or Selective Agonists at Metabotropic Glutamate Receptor Group III” (J Med Chem, 2016).
Activity calls are given as the source filed them. No cut-off for these calls is given here.

Tests used:
[1] = target: T1, Metabotropic glutamate receptor 1 (Rattus norvegicus, UniProt P23385); assay: Agonist activity at rat mGlu1 receptor expressed in HEK293 cells by intracellular Ca2+ mobilization assay; format: functional, cell-based
[2] = target: T2, Metabotropic glutamate receptor 5 (Rattus norvegicus, UniProt P31424); assay: Agonist activity at rat mGlu5 receptor expressed in HEK293 cells by intracellular Ca2+ mobilization assay; format: functional, cell-based
[3] = target: T3, Metabotropic glutamate receptor 2 (Rattus norvegicus, UniProt P31421); assay: Agonist activity at rat mGlu2 receptor expressed in HEK293 cells by [35S]GTP-gamma binding assay; format: cell-based
T3 sequence (P31421 whole entry): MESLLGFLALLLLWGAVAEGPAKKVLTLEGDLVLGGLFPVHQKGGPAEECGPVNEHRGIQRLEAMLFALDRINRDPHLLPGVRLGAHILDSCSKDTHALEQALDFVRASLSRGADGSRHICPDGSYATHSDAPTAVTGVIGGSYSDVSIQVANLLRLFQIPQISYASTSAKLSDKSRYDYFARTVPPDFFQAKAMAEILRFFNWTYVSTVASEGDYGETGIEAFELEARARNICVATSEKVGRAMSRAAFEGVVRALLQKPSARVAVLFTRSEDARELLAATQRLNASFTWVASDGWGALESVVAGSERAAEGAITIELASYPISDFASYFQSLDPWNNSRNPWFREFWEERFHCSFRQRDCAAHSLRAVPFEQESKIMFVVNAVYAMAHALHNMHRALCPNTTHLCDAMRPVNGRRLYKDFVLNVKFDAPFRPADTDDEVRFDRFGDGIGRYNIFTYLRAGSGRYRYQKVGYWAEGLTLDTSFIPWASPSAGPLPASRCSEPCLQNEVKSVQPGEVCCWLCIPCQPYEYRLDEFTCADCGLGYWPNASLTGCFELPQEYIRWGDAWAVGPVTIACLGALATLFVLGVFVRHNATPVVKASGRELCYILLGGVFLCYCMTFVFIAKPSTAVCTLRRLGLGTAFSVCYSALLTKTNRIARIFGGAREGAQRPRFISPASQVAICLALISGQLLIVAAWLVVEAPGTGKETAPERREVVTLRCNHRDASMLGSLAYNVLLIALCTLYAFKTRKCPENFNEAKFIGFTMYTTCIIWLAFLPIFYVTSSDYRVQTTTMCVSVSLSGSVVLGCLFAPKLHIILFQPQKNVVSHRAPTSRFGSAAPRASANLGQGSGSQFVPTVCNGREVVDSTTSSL

[4] = target: T4, Metabotropic glutamate receptor 4 (Rattus norvegicus, UniProt P31423); assay: Agonist activity at rat mGlu4 receptor expressed in HEK293 cells assessed as inhibition of forskolin stimulated cAMP production; format: functional, cell-based
T4 sequence (P31423 whole entry): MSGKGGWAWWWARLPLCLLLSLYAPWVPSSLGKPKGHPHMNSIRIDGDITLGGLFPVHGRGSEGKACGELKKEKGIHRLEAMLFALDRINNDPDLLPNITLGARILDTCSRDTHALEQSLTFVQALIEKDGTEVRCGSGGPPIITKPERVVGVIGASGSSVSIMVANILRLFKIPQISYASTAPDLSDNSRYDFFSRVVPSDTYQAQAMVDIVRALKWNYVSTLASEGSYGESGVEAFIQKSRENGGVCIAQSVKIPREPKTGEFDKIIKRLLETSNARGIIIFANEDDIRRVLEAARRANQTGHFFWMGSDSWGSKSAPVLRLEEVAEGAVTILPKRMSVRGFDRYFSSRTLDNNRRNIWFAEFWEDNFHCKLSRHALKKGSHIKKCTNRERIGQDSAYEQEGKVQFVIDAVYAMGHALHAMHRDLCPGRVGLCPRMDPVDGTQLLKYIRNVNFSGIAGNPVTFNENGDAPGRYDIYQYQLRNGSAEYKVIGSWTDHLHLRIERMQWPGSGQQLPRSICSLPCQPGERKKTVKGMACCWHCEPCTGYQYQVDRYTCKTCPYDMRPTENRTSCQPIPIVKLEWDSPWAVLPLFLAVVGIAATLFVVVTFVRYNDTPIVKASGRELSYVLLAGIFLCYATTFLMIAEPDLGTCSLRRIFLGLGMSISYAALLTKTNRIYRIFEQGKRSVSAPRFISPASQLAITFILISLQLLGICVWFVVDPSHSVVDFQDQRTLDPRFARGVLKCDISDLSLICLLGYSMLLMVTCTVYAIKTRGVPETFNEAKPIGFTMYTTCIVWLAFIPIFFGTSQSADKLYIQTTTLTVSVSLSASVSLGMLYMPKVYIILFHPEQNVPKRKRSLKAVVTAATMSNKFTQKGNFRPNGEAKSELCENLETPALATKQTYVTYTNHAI

[5] = target: T5, Metabotropic glutamate receptor 3 (Rattus norvegicus, UniProt P31422); assay: Agonist activity at rat mGlu3 receptor by FRET based mGlu sensor assay
In short: (§1)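 Receptor carried an N-terminal SNAP-tag and was transfected into HEK293 cells. At 24 h, surface receptors were labelled for 1 h with 100 nM SNAP-Lumi4-Tb (donor) and 60 nM SNAP Green (acceptor), washed three times, then drug was added. Time-resolved FRET was recorded at 520 nm, at least in duplicate. EC50 ± SEM came from n = 4−6 experiments.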

[6] = target: T3, Metabotropic glutamate receptor 2; assay: Agonist activity at rat mGlu2 receptor by FRET based mGlu sensor assay
In short: as §1, with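 “duplicate.” for “duplicate. EC50 ± SEM came from n = 4−6 experiments.”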

[7] = target: Metabotropic glutamate receptor 6 (Rattus norvegicus, UniProt P35349); assay: Agonist activity at rat mGlu6 receptor expressed in HEK293 cells assessed as IP1 accumulation by IP-One functional assay; format: cell-based
Sequence of Metabotropic glutamate receptor 6 (P35349 whole entry): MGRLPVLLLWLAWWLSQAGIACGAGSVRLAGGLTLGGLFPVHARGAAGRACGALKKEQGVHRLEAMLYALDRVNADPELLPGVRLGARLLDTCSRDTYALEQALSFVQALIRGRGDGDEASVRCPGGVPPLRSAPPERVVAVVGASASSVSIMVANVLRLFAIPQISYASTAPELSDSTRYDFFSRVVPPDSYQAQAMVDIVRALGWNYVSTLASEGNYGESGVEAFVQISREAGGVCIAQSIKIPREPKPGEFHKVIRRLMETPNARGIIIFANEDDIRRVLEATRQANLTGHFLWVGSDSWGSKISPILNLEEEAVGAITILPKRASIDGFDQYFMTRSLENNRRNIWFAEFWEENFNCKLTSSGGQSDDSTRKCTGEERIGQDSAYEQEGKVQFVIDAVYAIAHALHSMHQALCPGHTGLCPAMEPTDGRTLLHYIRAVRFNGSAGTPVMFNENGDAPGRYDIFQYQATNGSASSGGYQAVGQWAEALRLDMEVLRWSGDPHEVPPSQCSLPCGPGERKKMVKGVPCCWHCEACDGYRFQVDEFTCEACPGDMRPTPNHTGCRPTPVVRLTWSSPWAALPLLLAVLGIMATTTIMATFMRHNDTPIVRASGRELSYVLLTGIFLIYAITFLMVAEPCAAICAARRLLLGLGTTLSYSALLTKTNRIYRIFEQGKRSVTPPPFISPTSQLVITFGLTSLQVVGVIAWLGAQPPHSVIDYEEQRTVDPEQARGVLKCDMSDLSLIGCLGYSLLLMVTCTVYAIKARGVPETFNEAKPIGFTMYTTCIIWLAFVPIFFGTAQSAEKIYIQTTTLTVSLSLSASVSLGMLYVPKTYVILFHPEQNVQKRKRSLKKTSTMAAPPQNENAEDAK
In short: (§2)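 HEK293 cells were transiently electroporated with the rat receptor plus a chimeric Gi/Gq protein for PLC coupling and EAAC1. Medium was replaced by Glutamax at least 2 h before agonist. IP1 accumulation was measured by HTRF 24 h post-transfection, at least in duplicate. EC50 ± SEM came from n = 4−6 experiments.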

[8] = target: Metabotropic glutamate receptor 7 (Rattus norvegicus, UniProt P35400); assay: Agonist activity at rat mGlu7 receptor expressed in HEK293 cells assessed as IP1 accumulation by IP-One functional assay; format: cell-based; in short: as §2
Sequence of Metabotropic glutamate receptor 7 (Rattus norvegicus, UniProt P35400) (P35400 whole entry): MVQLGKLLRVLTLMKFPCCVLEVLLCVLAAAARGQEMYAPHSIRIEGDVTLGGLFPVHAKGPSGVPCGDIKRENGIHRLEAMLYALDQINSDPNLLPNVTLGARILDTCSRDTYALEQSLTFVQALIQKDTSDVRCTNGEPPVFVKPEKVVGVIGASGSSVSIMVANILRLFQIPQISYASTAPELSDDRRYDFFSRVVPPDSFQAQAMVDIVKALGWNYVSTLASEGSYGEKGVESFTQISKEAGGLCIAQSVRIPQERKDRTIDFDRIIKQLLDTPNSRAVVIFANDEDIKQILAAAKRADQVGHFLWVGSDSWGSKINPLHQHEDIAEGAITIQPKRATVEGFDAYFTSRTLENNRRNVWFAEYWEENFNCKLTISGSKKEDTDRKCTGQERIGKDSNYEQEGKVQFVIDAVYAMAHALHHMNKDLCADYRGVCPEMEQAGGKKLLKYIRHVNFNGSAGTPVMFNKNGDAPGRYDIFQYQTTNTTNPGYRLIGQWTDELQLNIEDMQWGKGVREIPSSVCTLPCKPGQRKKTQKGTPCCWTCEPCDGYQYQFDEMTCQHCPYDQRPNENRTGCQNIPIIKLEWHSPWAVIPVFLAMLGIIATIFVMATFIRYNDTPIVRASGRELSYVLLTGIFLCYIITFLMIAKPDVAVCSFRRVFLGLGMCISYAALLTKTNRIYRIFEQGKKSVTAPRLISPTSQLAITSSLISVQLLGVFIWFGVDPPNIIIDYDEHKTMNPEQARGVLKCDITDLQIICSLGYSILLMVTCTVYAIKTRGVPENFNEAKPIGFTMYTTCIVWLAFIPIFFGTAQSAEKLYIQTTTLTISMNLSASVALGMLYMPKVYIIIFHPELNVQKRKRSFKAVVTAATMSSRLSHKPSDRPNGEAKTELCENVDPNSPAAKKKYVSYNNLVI

[9] = target: Metabotropic glutamate receptor 8 (Rattus norvegicus, UniProt P70579); assay: Agonist activity at rat mGlu8 receptor expressed in HEK293 cells assessed as IP1 accumulation by IP-One functional assay; format: cell-based; in short: as §2
[10] = target: T5, Metabotropic glutamate receptor 3; assay: Agonist activity at rat mGlu3 receptor expressed in HEK293 cells by [35S]GTP-gamma binding assay; format: cell-based
[11] = target: T4, Metabotropic glutamate receptor 4; assay: Agonist activity at rat mGlu4 receptor expressed in HEK293 cells assessed as IP1 accumulation by IP-One functional assay; format: cell-based; in short: as §2
[12] = target: Metabotropic glutamate receptor 7 (Homo sapiens, UniProt Q14831); assay: Agonist activity at human mGlu7 receptor expressed in HEK293 assessed as inhibition of forskolin stimulated cAMP production; format: functional, cell-based
Sequence of Metabotropic glutamate receptor 7 (Homo sapiens, UniProt Q14831) (Q14831 whole entry): as the sequence (P35400 whole entry) above, with G5R, V27A, H454N, T488S, S520A, N578D counted along it

[13] = target: T6, Excitatory amino acid transporter 2 (Homo sapiens, UniProt P43004); assay: Substrate activity at human EAAT2 assessed as [3H]Asp uptake measured up to 300 uM
[14] = target: T3, Metabotropic glutamate receptor 2; assay: Agonist activity at rat mGlu2 receptor expressed in HEK293 cells assessed as IP1 accumulation by IP-One functional assay; format: cell-based
In short: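 HEK293 cells were transiently electroporated with the rat receptor plus a chimeric Gi/Gq protein for PLC coupling and EAAC1. Medium was replaced by Glutamax at least 2 h before agonist. IP1 accumulation was measured by HTRF 24 h post-transfection, at least in duplicate.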

[15] = Displacement of [3H]AMPA from rat synaptosome AMPA receptor after 30 mins by microplate scintillation counter analysis
[16] = target: T2, Metabotropic glutamate receptor 5; assay: Agonist activity at rat mGlu5 receptor expressed in HEK293 cells assessed as IP1 accumulation by IP-One functional assay; format: cell-based
[17] = target: T7, Excitatory amino acid transporter 1 (Homo sapiens, UniProt P43003); assay: Inhibition of human EAAT1 assessed as [3H]Asp uptake
T7 sequence (P43003 whole entry): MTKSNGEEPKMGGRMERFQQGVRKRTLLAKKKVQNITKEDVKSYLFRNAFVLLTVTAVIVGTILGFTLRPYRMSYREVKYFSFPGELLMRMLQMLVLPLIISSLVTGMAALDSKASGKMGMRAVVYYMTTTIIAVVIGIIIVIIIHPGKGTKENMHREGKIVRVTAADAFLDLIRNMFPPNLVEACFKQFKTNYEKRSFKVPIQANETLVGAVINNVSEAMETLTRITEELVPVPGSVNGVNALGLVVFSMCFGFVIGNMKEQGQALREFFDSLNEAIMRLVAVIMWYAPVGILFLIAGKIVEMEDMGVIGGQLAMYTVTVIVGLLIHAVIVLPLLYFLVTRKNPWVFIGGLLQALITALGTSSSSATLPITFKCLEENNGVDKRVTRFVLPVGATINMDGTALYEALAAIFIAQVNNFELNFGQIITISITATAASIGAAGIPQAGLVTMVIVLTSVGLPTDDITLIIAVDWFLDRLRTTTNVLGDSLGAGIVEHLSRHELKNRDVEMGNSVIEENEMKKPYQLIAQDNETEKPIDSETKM

[18] = target: Metabotropic glutamate receptor 2 (Homo sapiens) (UniProt Q14416); assay: Agonist activity at mGlu2 receptor (unknown origin) assessed as IP1 accumulation preincubated with 3 uM LY341495 for 20 mins followed by addition of 1 mM of compound by IP-One functional assay
Sequence of Metabotropic glutamate receptor 2 (Homo sapiens) (Q14416 19-872 limits assumed): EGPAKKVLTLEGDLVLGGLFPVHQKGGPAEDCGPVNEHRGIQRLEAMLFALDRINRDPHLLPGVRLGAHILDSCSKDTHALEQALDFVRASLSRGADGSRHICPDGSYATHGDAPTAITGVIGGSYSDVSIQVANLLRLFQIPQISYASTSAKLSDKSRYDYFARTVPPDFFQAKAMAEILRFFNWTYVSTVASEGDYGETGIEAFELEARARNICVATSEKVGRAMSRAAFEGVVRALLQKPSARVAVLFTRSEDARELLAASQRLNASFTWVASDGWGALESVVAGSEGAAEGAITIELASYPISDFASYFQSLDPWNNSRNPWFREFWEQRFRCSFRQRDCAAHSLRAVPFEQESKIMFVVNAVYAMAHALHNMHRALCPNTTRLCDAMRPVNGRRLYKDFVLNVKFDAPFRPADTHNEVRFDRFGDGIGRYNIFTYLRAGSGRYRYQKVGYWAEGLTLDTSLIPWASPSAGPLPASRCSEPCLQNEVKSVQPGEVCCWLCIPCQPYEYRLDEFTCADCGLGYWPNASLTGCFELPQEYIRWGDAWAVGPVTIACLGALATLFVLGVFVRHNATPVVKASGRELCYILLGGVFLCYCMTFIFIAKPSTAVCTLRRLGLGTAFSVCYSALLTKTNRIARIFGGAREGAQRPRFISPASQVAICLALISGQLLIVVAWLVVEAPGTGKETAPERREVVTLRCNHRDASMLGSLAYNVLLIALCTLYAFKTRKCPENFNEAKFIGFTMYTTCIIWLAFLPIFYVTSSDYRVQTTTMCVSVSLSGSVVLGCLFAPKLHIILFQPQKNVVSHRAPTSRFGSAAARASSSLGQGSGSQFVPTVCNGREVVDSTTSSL
In short: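 Single-dose test in HEK293 cells cotransfected with rat receptor, chimeric Gi/Gq and EAAC1. Cells were pretreated with 3 μM LY341495 for 20 min at 37 °C, washed twice, then stimulated with 1 mM compound. IP1 was read by HTRF 24 h post-transfection. Comparison was against vehicle by one-way ANOVA with Dunnett's test.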

[19] = target: T7, Excitatory amino acid transporter 1; assay: Substrate activity at human EAAT1 assessed as [3H]Asp uptake measured up to 300 uM
[20] = target: T8, Excitatory amino acid transporter 3 (Homo sapiens, UniProt P43005); assay: Inhibition of human EAAT3 assessed as [3H]Asp uptake
T8 sequence (P43005 whole entry): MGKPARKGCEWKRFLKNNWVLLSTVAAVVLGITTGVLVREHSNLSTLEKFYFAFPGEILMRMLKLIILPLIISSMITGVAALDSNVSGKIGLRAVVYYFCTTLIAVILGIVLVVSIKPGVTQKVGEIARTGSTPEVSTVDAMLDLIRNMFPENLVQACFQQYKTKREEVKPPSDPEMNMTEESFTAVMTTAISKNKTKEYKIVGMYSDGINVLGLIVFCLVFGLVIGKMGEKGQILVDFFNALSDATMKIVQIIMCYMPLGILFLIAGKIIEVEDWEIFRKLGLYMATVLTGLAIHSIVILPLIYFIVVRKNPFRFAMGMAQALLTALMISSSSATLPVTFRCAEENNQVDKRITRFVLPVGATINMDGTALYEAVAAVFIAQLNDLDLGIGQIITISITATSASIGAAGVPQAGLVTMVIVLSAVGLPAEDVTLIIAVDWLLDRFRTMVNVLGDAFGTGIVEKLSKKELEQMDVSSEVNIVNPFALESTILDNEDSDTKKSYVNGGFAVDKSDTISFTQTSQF

[21] = target: T1, Metabotropic glutamate receptor 1; assay: Agonist activity at rat mGlu1 receptor expressed in HEK293 cells assessed as IP1 accumulation by IP-One functional assay; format: cell-based
In short: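 Rat group I receptor transiently electroporated into HEK293 with the EAAC1 glutamate transporter; medium switched to Glutamax at least 2 h before stimulation. IP1 was read by HTRF (IP-One kit) 24 h after transfection. Runs were at least in duplicate, with EC50 ± SEM from n = 4−6 experiments.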

[22] = Displacement of [3H]KA from rat synaptosome KA receptor after 60 mins by microplate scintillation counter analysis
[23] = target: T6, Excitatory amino acid transporter 2; assay: Inhibition of human EAAT2 assessed as [3H]Asp uptake
[24] = target: Metabotropic glutamate receptor 3 (Rattus norvegicus) (UniProt P31422); assay: Agonist activity at mGlu3 receptor (rat) assessed as IP1 accumulation preincubated with 3 uM LY341495 for 20 mins followed by addition of 1 mM of compound by IP-One functional assay
[25] = target: Glutamate NMDA receptor; assay: Displacement of [3H]CGP from rat synaptosome NMDA receptor after 60 mins by microplate scintillation counter analysis; format: protein-complex assay

Compound	EC50 [1]	EC50 [2]	EC50 ([3]; read-out: EC50)	EC50 [4]	EC50 [5]	EC50 [6]	EC50 [7]	EC50 [8]	EC50 [10]	EC50 [9]	EC50 [11]	EC50 [12]	other results
N[C@H](C(=O)O)C1[C@@H](C(=O)O)[C@@H]1C(=O)O (stereo partly drawn)					8e-05 mM	0.00035 mM							
N[C@@H](CCP(=O)(O)O)C(=O)O							0.00191 mM	0.34 mM					EC50 ([9]; hek293): 0.07 µM
N[C@@H](CCC(=O)O)C(=O)O [GLUTAMIC ACID]					0.0034 mM		0.0651 mM		6e-05 mM	14 µM	0.00949 mM	0.00118 mM	
N[C@@H](C[C@]1(C(=O)O)C[C@H]1C(=O)O)C(=O)O					> 1 mM	> 1 mM	0.00049 mM	0.12 mM		0.68 µM	0.00013 mM		Activity [13]: inactive; EC50 [14]: 0.145 mM; IC50 [15]: > 0.1 mM; EC50 [16]: > 1 mM; IC50 [17]: > 0.3 mM; Activity [18]: Active; Activity [19]: inactive; IC50 [20]: > 0.3 mM; EC50 [21]: > 1 mM; IC50 [22]: > 0.1 mM; IC50 [23]: > 0.3 mM; Activity [24]: inactive; Ki [25]: 0.013 mM
COC(=O)CC[C@H](C[C@H](N)C(=O)O)C(=O)O	> 1 mM	> 1 mM	> 1 mM	> 1 mM									
CN(O)C(=O)CC[C@H](C[C@H](N)C(=O)O)C(=O)O	> 1 mM	> 1 mM	> 1 mM	> 1 mM					> 1 mM			> 1 mM	
N[C@@H](C[C@@H](CCC(=O)O)C(=O)O)C(=O)O	> 1 mM	> 1 mM	0.00163 mM	> 1 mM	> 1 mM	0.12 mM	> 1 mM	> 1 mM	0.348 mM	> 1000 µM	≥ 0.1 mM	> 1 mM	Activity [13]: inactive; EC50 [14]: 0.0342 mM; IC50 [15]: > 0.1 mM; EC50 [16]: > 1 mM; IC50 [17]: > 0.3 mM; Activity [18]: Active; Activity [19]: inactive; IC50 [20]: > 0.3 mM; EC50 ([3]; read-out: pEC50 (converted)): 0.00166 mM; EC50 [21]: > 1 mM; IC50 [22]: > 0.1 mM; IC50 [23]: > 0.3 mM; Activity [24]: inactive
CCC[C@H](C[C@H](N)C(=O)O)C(=O)O	> 1 mM		> 1 mM	> 1 mM									
N[C@@H](C[C@]1(C(=O)O)C[C@@H]1C(=O)O)C(=O)O					> 1 mM	0.119 mM	> 1 mM	> 1 mM		> 1000 µM	> 1 mM		Activity [13]: inactive; EC50 [14]: 0.0337 mM; IC50 [15]: > 0.1 mM; EC50 [16]: > 1 mM; IC50 [17]: > 0.3 mM; Activity [18]: Active; Activity [19]: inactive; IC50 [20]: > 0.3 mM; EC50 [21]: > 1 mM; IC50 [22]: > 0.1 mM; IC50 [23]: > 0.3 mM; Activity [24]: inactive; Ki [25]: > 0.1 mM
NCCC[C@H](C[C@H](N)C(=O)O)C(=O)O	> 1 mM	> 1 mM	0.049 mM	> 1 mM					> 1 mM			> 1 mM	EC50 ([3]; read-out: pEC50 (converted)): 0.0049 mM
N[C@@H](C[C@@H](CC(=O)O)C(=O)O)C(=O)O	> 1 mM	> 1 mM	> 1 mM	> 1 mM					> 1 mM			> 1 mM	

Continued, in another order:

EC50 [1]	EC50 [2]	EC50 ([3]; read-out: EC50)	EC50 [4]	EC50 [5]	EC50 [6]	EC50 [7]	EC50 [8]	EC50 [10]	EC50 [9]	EC50 [11]	EC50 [12]	Compound	other results
> 1 mM	> 1 mM	> 1 mM	> 1 mM									NC(=O)CC[C@H](C[C@H](N)C(=O)O)C(=O)O	
> 1 mM	> 1 mM	> 1 mM	> 1 mM									CNC(=O)CC[C@H](C[C@H](N)C(=O)O)C(=O)O	
> 1 mM	> 1 mM	> 1 mM	> 1 mM					> 1 mM			> 1 mM	N#CCC[C@H](C[C@H](N)C(=O)O)C(=O)O	
> 1 mM	> 1 mM	> 1 mM	> 1 mM					> 1 mM			> 1 mM	NCC[C@H](C[C@H](N)C(=O)O)C(=O)O	
> 1 mM		> 1 mM	> 1 mM									CC[C@H](C[C@H](N)C(=O)O)C(=O)O	
				> 1 mM	> 1 mM	> 1 mM	> 1 mM		> 1000 µM	> 1 mM		N[C@@H](C[C@@]1(C(=O)O)C[C@H]1C(=O)O)C(=O)O	Activity [13]: inactive; EC50 [14]: > 1 mM; IC50 [15]: > 0.1 mM; EC50 [16]: > 1 mM; IC50 [17]: > 0.3 mM; Activity [19]: inactive; IC50 [20]: > 0.3 mM; EC50 [21]: > 1 mM; IC50 [22]: > 0.1 mM; IC50 [23]: > 0.3 mM; Ki [25]: > 0.1 mM
				> 1 mM	> 1 mM	0.0178 mM	> 1 mM		20.8 µM	0.00248 mM		N[C@@H](C[C@@]1(C(=O)O)C[C@@H]1C(=O)O)C(=O)O	Activity [13]: inactive; EC50 [14]: > 1 mM; IC50 [15]: > 0.1 mM; EC50 [16]: > 1 mM; IC50 [17]: > 0.3 mM; Activity [19]: inactive; IC50 [20]: > 0.3 mM; EC50 [21]: > 1 mM; IC50 [22]: > 0.1 mM; IC50 [23]: > 0.3 mM; Ki [25]: 0.015 mM
> 1 mM	> 1 mM	> 1 mM	> 1 mM					> 1 mM			> 1 mM	N[C@@H](C[C@@H](CCC(=O)NO)C(=O)O)C(=O)O	
